The text below walks through data of ChEMBL document CHEMBL3421623 (J Med Chem, 2015).

The target in data set [1] is T1, Estrogen receptor beta (Homo sapiens, UniProt Q92731). Put plainly: Displacement of fluorescein-labeled ES2 from human recombinant ERbeta receptor after 2 hrs by fluorescence polarization assay. An outline of the steps: (§1)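 Fluorescence polarization competition. Compound in methanol or DMSO mixed with ES2 screening buffer (100 mM potassium phosphate, 100 μg/mL BGG, 0.02% NaN₃). Preformed complex added to final 9 nM ES2 with 30 nM ER-α or 20 nM ER-β. Polarization expressed as % of vehicle control; EC50 from one-site competition fit.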
(Fluorescence polarisation rises when a labelled molecule tumbles more slowly, as on binding a larger partner.)

Data set [2] deals with T2, Estrogen receptor (Homo sapiens) (UniProt P03372).
T2 sequence (whole entry): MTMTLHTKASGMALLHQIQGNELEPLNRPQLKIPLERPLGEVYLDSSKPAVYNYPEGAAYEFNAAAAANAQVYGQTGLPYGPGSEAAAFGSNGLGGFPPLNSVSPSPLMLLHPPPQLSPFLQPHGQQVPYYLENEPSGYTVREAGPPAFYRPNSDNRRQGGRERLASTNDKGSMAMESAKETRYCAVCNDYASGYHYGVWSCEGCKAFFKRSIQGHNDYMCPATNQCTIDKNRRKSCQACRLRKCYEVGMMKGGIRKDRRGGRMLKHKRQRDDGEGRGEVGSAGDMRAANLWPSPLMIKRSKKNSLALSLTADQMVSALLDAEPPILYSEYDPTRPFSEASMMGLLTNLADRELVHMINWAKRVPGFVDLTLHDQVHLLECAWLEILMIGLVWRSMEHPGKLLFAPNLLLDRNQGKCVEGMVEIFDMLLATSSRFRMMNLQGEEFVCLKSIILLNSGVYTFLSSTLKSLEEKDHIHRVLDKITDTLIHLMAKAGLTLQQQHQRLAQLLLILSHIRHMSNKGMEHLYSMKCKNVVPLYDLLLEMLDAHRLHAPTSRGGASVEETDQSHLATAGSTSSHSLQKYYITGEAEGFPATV
Put plainly: Antiestrogenic effect at estrogen receptor in human MCF7 cells assessed as inhibition of E2-induced progesterone receptor mRNA expression at 1000 nM after 24 hrs by real time quantitative PCR. The data set is classed as cell-based. Also noted: scale not given: the % may be the effect or the level left. An outline of the steps:
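MCF-7 cells (10⁵/well) grown in MEM + 10% FBS at 37 °C, 5% CO₂, then preconditioned 72 h in charcoal-stripped FBS. Treated 24 h with 1 μM compound or vehicle (0.1% methanol) plus 10 nM E2 in MEM/10% charcoal-stripped FBS. PGR mRNA extracted after genomic DNA removal and quantified by qPCR (40 cycles, Ct). Reported as % of E2-alone expression (100%); 1 μM endoxifen as positive control.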

A further data set deals with T3, Aromatase (Homo sapiens, UniProt P11511).
T3 sequence (P11511 whole entry): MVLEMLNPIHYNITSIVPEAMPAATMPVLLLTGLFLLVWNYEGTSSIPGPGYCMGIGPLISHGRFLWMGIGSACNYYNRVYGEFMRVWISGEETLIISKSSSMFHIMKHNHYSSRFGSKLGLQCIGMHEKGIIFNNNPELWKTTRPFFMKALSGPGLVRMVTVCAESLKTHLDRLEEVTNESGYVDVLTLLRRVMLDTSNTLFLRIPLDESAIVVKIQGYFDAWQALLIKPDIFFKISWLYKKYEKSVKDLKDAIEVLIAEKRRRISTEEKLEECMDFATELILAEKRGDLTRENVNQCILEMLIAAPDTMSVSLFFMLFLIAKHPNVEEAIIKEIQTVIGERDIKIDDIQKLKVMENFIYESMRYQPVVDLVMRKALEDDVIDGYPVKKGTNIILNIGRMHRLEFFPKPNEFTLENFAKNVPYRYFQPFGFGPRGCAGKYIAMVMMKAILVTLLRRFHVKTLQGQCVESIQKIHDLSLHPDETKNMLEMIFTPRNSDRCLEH
Put plainly: Inhibition of human recombinant aromatase using 7-methoxy-trifluoromethylcoumarin as substrate assessed as formation of fluorescent metabolite after 30 mins by fluorescence assay. As to conditions: for inhibition (INH): human, 0.5 h. The gist of the method: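 Recombinant human CYP19 with MFC substrate, converted to fluorescent HFC, in 0.1 M potassium phosphate pH 7.4. NADPH-regenerating mix (NADP⁺, MgCl₂, glucose-6-phosphate, G6PDH); compound prewarmed 10 min at 37 °C, then 30 min reaction stopped with Tris base in acetonitrile. Activity as % of vehicle control; IC50 from one-site competition fit; Ki from Lineweaver–Burk data by nonlinear regression.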

The target of another data set is T4, Estrogen receptor (Homo sapiens, UniProt P03372).
T4 sequence (P03372 whole entry): T2 sequence (whole entry)
Put plainly: Displacement of fluorescein-labeled ES2 from human recombinant ERalpha receptor after 2 hrs by fluorescence polarization assay. An outline of the steps:
as §1

Data set [3] deals with T2, Estrogen receptor (Homo sapiens). Put plainly: Displacement of fluorescein-labeled ES2 from human recombinant ERalpha receptor at 100000 nM after 2 hrs by fluorescence polarization assay. The gist of the method: (§2)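 Same ES2 fluorescence polarization setup: 9 nM ES2 with 30 nM ER-α or 20 nM ER-β, in phosphate/BGG buffer, 2 h in the dark. Each compound tested at a single 100000 nM and reported as percent ER competition versus vehicle control. Compounds were E/Z isomer mixtures (mostly 1:1). Mean of at least three experiments.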

Data set [4] addresses T1, Estrogen receptor beta. The experiment in a line: Displacement of fluorescein-labeled ES2 from human recombinant ERbeta receptor at 100000 nM after 2 hrs by fluorescence polarization assay. The gist of the method:
as §2

SMILES strings stand for the structures.

T1 sequence (Q92731 whole entry): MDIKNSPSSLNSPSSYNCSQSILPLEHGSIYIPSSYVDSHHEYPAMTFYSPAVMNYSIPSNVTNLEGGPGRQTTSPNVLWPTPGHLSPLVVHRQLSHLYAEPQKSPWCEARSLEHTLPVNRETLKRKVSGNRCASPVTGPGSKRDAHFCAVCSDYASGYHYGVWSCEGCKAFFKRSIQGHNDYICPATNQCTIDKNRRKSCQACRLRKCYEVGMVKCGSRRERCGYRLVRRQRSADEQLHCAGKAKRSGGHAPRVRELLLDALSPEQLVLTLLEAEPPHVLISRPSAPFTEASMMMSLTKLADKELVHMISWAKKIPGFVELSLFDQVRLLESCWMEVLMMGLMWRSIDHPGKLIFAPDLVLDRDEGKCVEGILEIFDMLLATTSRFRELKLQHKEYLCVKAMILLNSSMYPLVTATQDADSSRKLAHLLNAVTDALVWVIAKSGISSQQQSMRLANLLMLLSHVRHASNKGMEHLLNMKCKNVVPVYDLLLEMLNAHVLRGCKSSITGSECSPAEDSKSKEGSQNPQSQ

As a reminder, the EC50 is the midpoint of the concentration-response curve. Broadly, the IC50 is the concentration at which inhibition is half-maximal. In the case of `CC/C(=C(/c1ccc(O)cc1)c1ccc(OCCN)cc1)c1ccc(F)cc1` (mixture of isomers), the EC50 worked out at 49.2 nM on Estrogen receptor beta [1] and 87.8 nM on Estrogen receptor. Further, the Activity in data set [2] was 42%. Further, on Aromatase, the IC50 came out at 1020 nM.

Turning to `NCCOc1ccc(/C(=C(/Cn2cnnc2)c2ccccc2)c2ccc(O)cc2)cc1`, the EC50 was determined as 47.7 nM on Estrogen receptor beta [1] and 56.5 nM on Estrogen receptor. The Activity in data set [2] came out at 47%. Besides, at Aromatase, the IC50 turned out to be 715 nM.

For `NCCOc1ccc(/C(=C(\Cn2cncn2)c2ccccc2)c2ccc(O)cc2)cc1` (mixture of isomers), the EC50 at Estrogen receptor beta [1] was determined as 519 nM; on Estrogen receptor it was 290 nM. Also, the Activity in data set [2] came to 47%. Also, at Aromatase, the half-inhibitory concentration (IC50) was 174 nM.

For `CC(C)/C(=C(/c1ccc(O)cc1)c1ccc(OCCN)cc1)c1ccccc1` (mixture of isomers), the results for the Activity (in data set [3]; at Estrogen receptor beta [4]) were 54% and 68%, respectively. In addition, the half-maximal inhibitory concentration (IC50) at Aromatase came to 328 nM.

Consider `NCCOc1ccc(/C(=C(\Cn2cnnc2)c2ccccc2)c2ccc(O)cc2)cc1`, for which the EC50 on Estrogen receptor beta [1] turned out to be 57.5 nM; on Estrogen receptor it was 176 nM. For the same compound, the Activity in data set [2] was found to be 44%. The IC50 on Aromatase worked out at 699 nM.

Regarding `NCCOc1ccc(/C(=C(\CCCl)c2ccccc2)c2ccc(O)cc2)cc1` (mixture of isomers), the EC50 at Estrogen receptor beta [1] is 52 nM; at Estrogen receptor it was 265 nM. Further, the IC50 at Aromatase was 143 nM.

For the compound `NCCOc1ccc(/C(=C2\CCc3ccccc32)c2ccc(O)cc2)cc1` (mixture of isomers), the concentration giving a half-maximal response (EC50) on Estrogen receptor beta [1] came out at 1350 nM; at Estrogen receptor, 3180 nM. At Aromatase, the IC50 was 493 nM.

As for `CC/C(=C(/c1ccc(O)cc1)c1ccc(OCCCN)cc1)c1ccccc1` (mixture of isomers), the EC50 at Estrogen receptor beta [1] and on Estrogen receptor was 21.3 nM in each case. The Activity in data set [2] was found to be 33%. In addition, the IC50 at Aromatase worked out at 1240 nM.

`NCCOc1ccc(/C(=C/c2ccccc2)c2ccc(O)cc2)cc1` (mixture of isomers): the EC50 on Estrogen receptor beta [1] was 19.5 nM; on Estrogen receptor, 1050 nM. In addition, the IC50 at Aromatase came to 6290 nM.

On to `CC/C(=C(/c1ccccc1)c1ccc(OCCN)cc1)c1ccccc1` (mixture of isomers), for which the Activity (in data set [3]; at Estrogen receptor beta [4]) was 0% each time. In addition, the IC50 on Aromatase stood at 913 nM.

For the compound `CCC/C(=C(/c1ccc(O)cc1)c1ccc(OCCN)cc1)c1ccccc1` (mixture of isomers), the EC50 on Estrogen receptor beta [1] was determined as 36.5 nM; at Estrogen receptor, 384 nM. For the same compound, the IC50 at Aromatase is 261 nM.

Turning to `CC/C(=C(/c1ccc(N)cc1)c1ccc(OCCN)cc1)c1ccc(O)cc1` (mixture of isomers), the EC50 stood at 49.9 nM at Estrogen receptor beta [1] and 144 nM on Estrogen receptor. The IC50 on Aromatase stood at 48.1 nM.

As for `CC/C(=C(/c1ccc(O)cc1)c1ccc(OCCO)cc1)c1ccccc1` (mixture of isomers), the values for the Activity (in data set [3]; at Estrogen receptor beta [4]) were 62% and 56%, respectively. For the same compound, the IC50 on Aromatase worked out at 30500 nM.

On to `CCC(CC)=C(c1ccc(O)cc1)c1ccc(OCCN)cc1`, for which the results for the EC50 on Estrogen receptor beta [1] and on Estrogen receptor were 202 nM and 277 nM, respectively. The IC50 at Aromatase stood at 1320 nM.

On to `CC/C(=C(/c1ccc(O)cc1)c1ccc(OCCBr)cc1)c1ccccc1` (mixture of isomers), for which the Activity (in data set [3]; on Estrogen receptor beta [4]) was 60% throughout. Besides, at Aromatase, the “inhibition (INH)” value amounted to 20%.

As to `CC/C(=C(/c1ccc(O)cc1)c1ccc(CCCN)cc1)c1ccc(O)cc1` (mixture of isomers), the EC50 is 293 nM on Estrogen receptor beta [1] and 1920 nM on Estrogen receptor. The Activity in data set [2] was determined as 6%. The IC50 at Aromatase stood at 491 nM.

For the compound `N#CC/C(=C(/c1ccc(O)cc1)c1ccc(OCCN)cc1)c1ccccc1` (mixture of isomers), the Activity in data set [3] was 48%; on Estrogen receptor beta [4], 64%. In addition, the IC50 on Aromatase amounted to 48.9 nM.

Take `NCCOc1ccc(C(=C(c2ccccc2)c2ccccc2)c2ccc(O)cc2)cc1`: the values for the EC50 on Estrogen receptor beta [1] and at Estrogen receptor were 478 nM and 653 nM, respectively. In addition, the IC50 at Aromatase amounted to 1930 nM.

Consider `NCCOc1ccc(/C(=C(\Cn2ccnc2)c2ccccc2)c2ccc(O)cc2)cc1` (mixture of isomers), for which the values for the Activity (in data set [3]; on Estrogen receptor beta [4]) were 59% and 74%, respectively. Also, the IC50 at Aromatase worked out at 16.9 nM.

`CC/C(=C(/c1ccc(N)cc1)c1ccc(OCCN)cc1)c1ccccc1` (mixture of isomers): the half-maximal effective concentration (EC50) on Estrogen receptor beta [1] is 182 nM; at Estrogen receptor, 274 nM. Besides, the IC50 at Aromatase turned out to be 53.1 nM.

Regarding `CC/C(=C(/c1ccc(O)cc1)c1ccc(OCC(=O)O)cc1)c1ccccc1` (mixture of isomers), the Activity turned out to be 55% in data set [3] and 57% at Estrogen receptor beta [4]. On Aromatase, the IC50 is 3680 nM.

Consider `CC/C(=C(/c1ccc(O)cc1)c1ccc(CCCN)cc1)c1ccccc1` (mixture of isomers), for which the EC50 on Estrogen receptor beta [1] was 13.3 nM; at Estrogen receptor it was 27.1 nM. In data set [2], the Activity was determined as 16%. The 50% inhibitory concentration (IC50) at Aromatase amounted to 7340 nM.

`C/C(=C(/c1ccc(O)cc1)c1ccc(OCCN)cc1)c1ccccc1` (mixture of isomers): the EC50 at Estrogen receptor beta [1] came out at 27.8 nM; on Estrogen receptor, 675 nM. The concentration for half-maximal inhibition (IC50) at Aromatase is 337 nM.

Regarding `CC/C(=C(/c1ccc(O)cc1)c1ccc(OCCCl)cc1)c1ccccc1` (mixture of isomers), the Activity in data set [3] amounted to 62%; at Estrogen receptor beta [4], 40%. Also, at Aromatase, the “inhibition (INH)” value was 27%.
